Measurements from ChEMBL document CHEMBL1157468, “Design, synthesis, and testing of non-nephrotoxic desazadesferrithiocin polyether analogues” (J Med Chem, 2008).

How the values were obtained:
[1] = test system: Kidney; assay: Biodistribution in Sprague-Dawley rat kidney assessed per gram tissue wet weight at 300 umol/kg, sc after 1 hr; format: ADME, organism-based; conditions: in vivo
[2] = test system: Pancreas; assay: Biodistribution in Sprague-Dawley rat pancreas assessed per gram tissue wet weight at 300 umol/kg, po after 1 hr; format: ADME, organism-based; conditions: in vivo
Procedure, shortened: (§1)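 Male Sprague–Dawley rats (250–350 g) got one 300 µmol/kg dose, po or sc. Vehicle was water or the monosodium salt (free acid plus 1 equiv NaOH). Three rats per time point were euthanized by CO2 at 1, 2 or 4 h. Plasma came from citrated cardiac blood; liver, kidney, heart and pancreas were removed. Drug levels were measured by HPLC with UV detection at 310 nm against linear calibration curves (detection limit 0.25 µM).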

[3] = test system: Rattus norvegicus; assay: Iron-clearing efficiency in non-iron-overloaded Sprague-Dawley rat bile assessed as iron excretion at 150 umol/kg, po; format: functional
Procedure, shortened: (§2)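 Male Sprague–Dawley rats (400–450 g), not iron-loaded and bile duct-cannulated, got one dose of 50, 150 or 300 µmol/kg po, or 300 µmol/kg sc. Vehicle was water or the monosodium salt. Bile was collected every 3 h for 24 h and urine at 24 h. Iron was measured by atomic absorption. Efficiency was treated minus control iron excretion, divided by theoretical output (2:1 ligand:iron), as a percent; mean ± SEM.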

[4] = test system: Sapajus apella; assay: Iron-clearing efficiency in iron-overloaded Cebus apella at 150 umol/kg, po after 2 days relative to control; format: functional
Procedure, shortened: (§3)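 Monkeys (Cebus apella, 3.5–4 kg) were iron-loaded to about 500 mg Fe/kg with iv iron dextran and rested at least 60 days. They then got one 150 µmol/kg dose, po or sc. Feces and urine were collected every 24 h from 4 days before to 5 days after dosing, and iron was measured by flame atomic absorption. Efficiency was the 2-day post-drug iron minus the 4-day pre-drug baseline, divided by theoretical output (2:1 ligand:iron); mean ± SEM.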

[5] = test system: Heart; assay: Biodistribution in Sprague-Dawley rat heart assessed per gram tissue wet weight at 300 umol/kg, sc after 2 hrs; format: ADME, organism-based; conditions: in vivo
[6] = test system: Pancreas; assay: Biodistribution in Sprague-Dawley rat pancreas assessed per gram tissue wet weight at 300 umol/kg, sc after 1 hr; format: ADME, organism-based; conditions: in vivo
[7] = test system: Liver; assay: Biodistribution in Sprague-Dawley rat liver assessed per gram tissue wet weight at 300 umol/kg, sc after 2 hrs; format: ADME, organism-based; conditions: in vivo
[8] = test system: Heart; assay: Biodistribution in Sprague-Dawley rat heart assessed per gram tissue wet weight at 300 umol/kg, po after 2 hrs; format: ADME, organism-based; conditions: in vivo; procedure, shortened: as §1
[9] = test system: Kidney; assay: Biodistribution in Sprague-Dawley rat kidney assessed per gram tissue wet weight at 300 umol/kg, po after 2 hrs; format: ADME, organism-based; conditions: in vivo; procedure, shortened: as §1
[10] = test system: Heart; assay: Biodistribution in Sprague-Dawley rat heart assessed per gram tissue wet weight at 300 umol/kg, sc after 1 hr; format: ADME, organism-based; conditions: in vivo
[11] = test system: Liver; assay: Biodistribution in Sprague-Dawley rat liver assessed per gram tissue wet weight at 300 umol/kg, po after 2 hrs; format: ADME, organism-based; conditions: in vivo; procedure, shortened: as §1
[12] = test system: Plasma; assay: Biodistribution in Sprague-Dawley rat plasma at 300 umol/kg, sc after 1 hr; format: ADME, organism-based; conditions: in vivo
[13] = test system: Rattus norvegicus; assay: Iron-clearing efficiency in non-iron-overloaded Sprague-Dawley rat at 300 umol/kg, sc after 24 hrs relative to control; format: functional; procedure, shortened: as §2
[14] = test system: Plasma; assay: Biodistribution in Sprague-Dawley rat plasma at 300 umol/kg, sc after 4 hrs; format: ADME, organism-based; conditions: in vivo
[15] = test system: Pancreas; assay: Biodistribution in Sprague-Dawley rat pancreas assessed per gram tissue wet weight at 300 umol/kg, sc after 2 hrs; format: ADME, organism-based; conditions: in vivo
[16] = test system: Liver; assay: Biodistribution in Sprague-Dawley rat liver assessed per gram tissue wet weight at 300 umol/kg, po after 1 hr; format: ADME, organism-based; conditions: in vivo; procedure, shortened: as §1
[17] = test system: Heart; assay: Biodistribution in Sprague-Dawley rat heart assessed per gram tissue wet weight at 300 umol/kg, po after 1 hr; format: ADME, organism-based; conditions: in vivo; procedure, shortened: as §1
[18] = test system: Pancreas; assay: Biodistribution in Sprague-Dawley rat pancreas assessed per gram tissue wet weight at 300 umol/kg, po after 2 hrs; format: ADME, organism-based; conditions: in vivo; procedure, shortened: as §1
[19] = test system: Plasma; assay: Biodistribution in Sprague-Dawley rat plasma at 300 umol/kg, sc after 2 hrs; format: ADME, organism-based; conditions: in vivo
[20] = test system: Heart; assay: Biodistribution in Sprague-Dawley rat heart assessed per gram tissue wet weight at 300 umol/kg, po after 4 hrs; format: ADME, organism-based; conditions: in vivo; procedure, shortened: as §1
[21] = test system: Kidney; assay: Biodistribution in Sprague-Dawley rat kidney assessed per gram tissue wet weight at 300 umol/kg, sc after 4 hrs; format: ADME, organism-based; conditions: in vivo
[22] = test system: Rattus norvegicus; assay: Nephrotoxicity in Sprague-Dawley rat assessed as heavy vacuolized renal tubules at […] for 7 days by renal perfusion studies; format: toxicity, organism-based; conditions: in vivo, 168 h, in the assay text read “237 umol/kg” for “273 umol/kg”
Procedure, shortened: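 Male Sprague–Dawley rats (200–250 g), fasted overnight, got 237 µmol/kg/dose po twice daily (474 µmol/kg/day) for 7 days and were fed about 3 h post-drug. Untreated age-matched rats were controls. One day post-drug, under pentobarbital, kidneys were perfusion-fixed with glutaraldehyde in Tyrode's buffer and embedded in TAAB. 500 nm sections were stained with toluidine blue and examined by light microscopy at 400×.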

[23] = test system: Liver; assay: Biodistribution in Sprague-Dawley rat liver assessed per gram tissue wet weight at 300 umol/kg, po after 4 hrs; format: ADME, organism-based; conditions: in vivo; procedure, shortened: as §1
[24] = test system: Kidney; assay: Biodistribution in Sprague-Dawley rat kidney assessed per gram tissue wet weight at 300 umol/kg, po after 1 hr; format: ADME, organism-based; conditions: in vivo; procedure, shortened: as §1
[25] = test system: Rattus norvegicus; assay: Iron-clearing efficiency in non-iron-overloaded Sprague-Dawley rat at 300 umol/kg, po after 24 hrs relative to control; format: functional; procedure, shortened: as §2
[26] = test system: Rattus norvegicus; assay: Toxicity in iron-overloaded Sprague-Dawley rat assessed as survival at 119 umol/kg/day, po after 30 days by non-renal perfusion protocol; format: organism-based; conditions: in vivo, 720 h
[27] = test system: Plasma; assay: Biodistribution in Sprague-Dawley rat plasma at 300 umol/kg, po after 2 hrs; format: ADME, organism-based; conditions: in vivo; procedure, shortened: as §1
[28] = test system: Plasma; assay: Biodistribution in Sprague-Dawley rat plasma at 300 umol/kg, po after 4 hrs; format: ADME, organism-based; conditions: in vivo; procedure, shortened: as §1
[29] = test system: Liver; assay: Biodistribution in Sprague-Dawley rat liver assessed per gram tissue wet weight at 300 umol/kg, sc after 4 hrs; format: ADME, organism-based; conditions: in vivo
[30] = test system: Rattus norvegicus; assay: Iron-clearing efficiency in non-iron-overloaded Sprague-Dawley rat at 150 umol/kg, po after 24 hrs relative to control; format: functional; procedure, shortened: as §2
[31] = test system: Pancreas; assay: Biodistribution in Sprague-Dawley rat pancreas assessed per gram tissue wet weight at 300 umol/kg, sc after 4 hrs; format: ADME, organism-based; conditions: in vivo
[32] = test system: Liver; assay: Biodistribution in Sprague-Dawley rat liver assessed per gram tissue wet weight at 300 umol/kg, sc after 1 hr; format: ADME, organism-based; conditions: in vivo
[33] = test system: Kidney; assay: Biodistribution in Sprague-Dawley rat kidney assessed per gram tissue wet weight at 300 umol/kg, po after 4 hrs; format: ADME, organism-based; conditions: in vivo; procedure, shortened: as §1
[34] = test system: Kidney; assay: Biodistribution in Sprague-Dawley rat kidney assessed per gram tissue wet weight at 300 umol/kg, sc after 2 hrs; format: ADME, organism-based; conditions: in vivo
[35] = test system: Plasma; assay: Biodistribution in Sprague-Dawley rat plasma at 300 umol/kg, po after 1 hr; format: ADME, organism-based; conditions: in vivo; procedure, shortened: as §1
[36] = test system: Rattus norvegicus; assay: Iron-clearing efficiency in non-iron-overloaded Sprague-Dawley rat bile assessed as iron excretion at 300 umol/kg, po; format: functional; procedure, shortened: as §2
[37] = test system: Sapajus apella; assay: Iron-clearing efficiency in iron-overloaded Cebus apella at 150 umol/kg, sc after 2 days relative to control; format: functional; procedure, shortened: as §3

`C[C@]1(C(=O)O)CSC(c2ccc(O)cc2O)=N1` [DEFERITRIN] was tested, and the Drug uptake [1] was 179 nmol/g, the Drug uptake [2] was 13 nmol/g and the Activity [3] was >98%. It also gave an Activity [4] of 16.8%, a Drug uptake [5] of 5 nmol/g and a Drug uptake [6] of 28 nmol/g. For the same compound, the Drug uptake [7] was 48 nmol/g, the Drug uptake [8] was 5 nmol/g and the Drug uptake [9] was 100 nmol/g. For the same compound, the Drug uptake [10] was 13 nmol/g, the Drug uptake [11] was 73 nmol/g and the Drug uptake [12] was 34 nmol/g. For the same compound, the Activity [13] was 1.1%, the Drug uptake [14] was 2 nmol/g and the Drug uptake [15] was 6 nmol/g. For the same compound, the Drug uptake [16] was 131 nmol/g, the Drug uptake [17] was 8 nmol/g and the Drug uptake [18] was 9 nmol/g. The Drug uptake [19] was 13 nmol/g, the Drug uptake [20] was 3 nmol/g and the Drug uptake [21] was 27 nmol/g. The Activity [22] was “Toxic”, the Drug uptake [23] was 44 nmol/g and the Drug uptake [24] was 208 nmol/g. For the same compound, the Activity [25] was 1.1%, the Activity [26] was “Non-toxic” and the Drug uptake [27] was 8 nmol/g. It also gave a Drug uptake [28] of 5 nmol/g, a Drug uptake [29] of 25 nmol/g and an Activity [30] of 1.5%. The Drug uptake [31] was 6 nmol/g, the Drug uptake [32] was 80 nmol/g and the Drug uptake [33] was 61 nmol/g. For the same compound, the Drug uptake [34] was 97 nmol/g, the Drug uptake [35] was 31 nmol/g and the Activity [36] was >98%. The Activity [37] was 15.9%.
